High-throughput results (PubChem BioAssay)
5HT1E ag: 5-HT1E (human) receptor agonism; P28566; CHO 5-HT1E Ga15 NFAT-bla reporter, FRET; 0% DMSO wells, 100% control agonist wells; activation, % at 6 µM; 0.69% of 65,000 active; AID 574;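 active means activation above a set limit, the screen-wide mean activation plus 3 SD, cut at about 8.5% in these data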;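 further: 100% = positive control agonist at 1 µM giving full maximal response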
S1P1 ag-PAM: S1P1 (human) agonism or agonism potentiation; P21453; S1P1 CRE-bla cells, forskolin, beta-lactamase FRET, potentiator mode; S1P1 agonist co-added at EC20, 2 nM; 100% = saturating reference agonist, 0% = basal; activation, % at 9.5 µM; 0.57% of 56,000 active; AID 449;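 active means activation above a cutoff set at the mean activation of all tested compounds plus 3 SD, cut at about 54% in these data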;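 further: forskolin at 4 µM as EC80 and the EC20 agonist is SEW2871; 100% = SEW2871 at its EC100 plus forskolin at EC80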
S1P3 ag: agonists of human S1P3 receptor. Q99500. S1P3 NFAT-BLA reporter cells, agonism, FRET ratio; relative to 1 µM S1P, basal subtracted. activation, % at 4.5 µM. 0.1% of 60,000 active. AID 373;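 active means activation above the screen-wide mean plus 3 SD, cut at about 4.5% in these data, passing the limit was not always enough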
Target sequence (Q99500 whole entry, looked up): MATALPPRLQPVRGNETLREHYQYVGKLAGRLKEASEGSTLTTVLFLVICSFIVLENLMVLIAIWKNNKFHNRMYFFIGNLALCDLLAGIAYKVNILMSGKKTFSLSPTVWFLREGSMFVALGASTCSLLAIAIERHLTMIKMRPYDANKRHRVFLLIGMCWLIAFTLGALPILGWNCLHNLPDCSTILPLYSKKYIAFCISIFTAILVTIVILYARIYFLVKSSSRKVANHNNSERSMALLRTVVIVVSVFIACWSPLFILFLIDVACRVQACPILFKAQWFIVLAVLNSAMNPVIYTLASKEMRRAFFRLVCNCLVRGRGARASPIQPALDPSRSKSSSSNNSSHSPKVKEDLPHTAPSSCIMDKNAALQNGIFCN
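Measure – % activation relative to 1 µM S1P (100%), per plate · System – stable CHO line with human S1P3, Gα16, NFAT-BLA reporter · Timing – cells plated overnight, compound 4 h 37 °C, substrate 2 h RT · Technique – fluorescent BLA substrate, ex 405 nm, em 460/535 nm ratio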
5HT1E antag: blocks the human 5-HT1E serotonin receptor. P28566. CHO 5-HT1E Ga15 NFAT-bla reporter, FRET, antagonist. inhibition, % at 6 µM. 0.99% of 65,000 active. AID 571;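 active means inhibition above a set limit, the mean inhibition across every tested compound plus 3 SD, cut at about 29% in these data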;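 further: signal is the 460 over 535 nm emission ratio of beta-lactamase substrate; 0% = agonist plus DMSO wells and 100% = wells without agonist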
5-HT1A blocker: 5-HT1a (human) receptor antagonism; AID 612; inhibition, % at 10 µM; 0.68% of 62,000 active; P08908; CHO 5-HT1a Ga15 NFAT-bla reporter, antagonist mode;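 active means inhibition above the mean of all tested compounds plus 3 SD, cut at about 43% in these data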;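 further: receptor stimulated by 5-CT agonist at 100 nM near EC80; beta-lactamase reporter measured by ratiometric fluorescence of a cleavable substrate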
HTR1A agonist: 5-HT1a (human) receptor agonism. P08908. CHO 5-HT1a Ga15 NFAT-bla reporter, FRET ratio; 0% basal, 100% maximal reference agonist. activation, % at 10 µM. 0.56% of 65,000 active;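 active means activation above the screen-wide mean activation plus 3 SD, cut at about 19% in these data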;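 further: 0% = DMSO wells and 100% = 5-CT at EC100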
Active calls of the source: *; / = no result given. A selection: hits, their analogues and other compounds. The true share with any hit is near 3%.

SMILES | 5HT1E ag | S1P1 ag-PAM | S1P3 ag | 5HT1E antag | 5-HT1A blocker | HTR1A agonist
CC1(C)Cc2cccc(OCC(O)CN3CCN(c4ccccn4)CC3)c2O1 (configuration not stated) | 0 | 15 | 0 | -4 | 11 | 21*
CC(C)[C@H](NC(=O)NCCc1ccc(F)cc1)C(=O)O | 0 | -4 | -1 | 8 | -16 | -2
Cc1ccc(N2C(=O)CC(N3CCN(C4CCc5ccccc5C4)CC3)C2=O)cc1 (configuration not stated) | 0 | 8 | -2 | 9 | 14 | 20*
CCOC(=O)c1[nH]c(C)c(/C=N/O)c1C | 9.8* | 5 | -2 | 8 | 11 | -3
c1ccc2c(c1)[nH]c1nc(SCCN3CCOCC3)nnc12 | 0 | / | -1 | 3 | -3 | 1
O=S(=O)(NC1CC1)c1ccc(S(=O)(=O)N2CCCC3(CCCCC3)C2)cc1 | 0 | -2 | 0 | 29* | 1 | 3
Cc1occc1-c1nnc(SCC(=O)Nc2ccccc2N2CCCCC2)n1C | 1 | -12 | 0 | -2 | 2 | 0
O=C(Nc1ccc(C(=O)Oc2ccccc2)c(O)c1)c1ccco1 | 1 | 34 | -2 | -4 | -5 | -2
COc1cccc(-n2c(SCC(=O)Nc3cc(C)on3)nc3c([nH]c4ccccc43)c2=O)c1 | 0 | -59 | 0 | 32* | 28 | 0
OCCN1CCN(c2nc(-c3ccccc3)c3cc(Cl)ccc3n2)CC1 | 7 | -41 | 4.6* | 6 | -20 | 18
CCN(Cc1ccccc1)C(c1ccccn1)c1nnnn1C(C)(C)CC (configuration not stated) | -1 | -4 | -1 | 1 | 45* | -1
COc1cccc(OCC(O)CN2CCOCC2)c1 (configuration not stated) | 1 | -23 | 0 | -12 | -12 | 0
O=C(NCCc1ccc(Cl)cc1)c1ncn[nH]1 | 10* | -11 | 0 | 6 | -4 | -1
COc1cc(C(=O)Oc2c(CN3CCOCC3)cc(Cl)c3cccnc23)cc(OC)c1OC | 2 | -32 | -1 | 38* | 18 | 0
CC1(C)CC(=O)C2=C(C1)Nc1ccccc1NC2c1nc2ccccc2[nH]1 (configuration not stated) | 0 | 1 | 0 | 34* | -6 | 0
COc1ccc(S(=O)(=O)Nc2ccccc2C(=O)NCc2ccco2)cc1Br | 0 | 8 | -1 | 8 | 20 | -1
O=S1(=O)Nc2c(ccc3cccnc23)-c2ccccc21 | 7 | 118* | -1 | 61* | 74* | -4
CC(C)C(=O)NC(c1ccco1)c1ccc2cccnc2c1O (configuration not stated) | -1 | 4 | -2 | 30* | 39 | -1
CN1CCN(c2nc(-c3ccccc3)c3cc(Cl)ccc3n2)CC1 | 8 | -41 | 13 | 0 | -30 | 30*
Cn1c(=O)c2ncn(CC(=O)Nc3ccc4oc(-c5cccc6ccccc56)nc4c3)c2n(C)c1=O | 0 | -6 | -1 | 1 | -1 | -1
O=C(c1ccccc1)N1CCN(c2ccc(NCc3ccc4c(c3)OCO4)cc2)CC1 | 0 | 10 | 0 | 15 | 6 | -2
Cc1cccc(OCCn2c(NC(=O)c3ccco3)nc3ccccc32)c1 | 0 | 3 | -1 | -10 | 55* | -1
CCCCCn1c2nc3ccccc3nc2c2c(=O)n(CC3CCCO3)c(C)nc21 (configuration not stated) | 1 | 6 | 1 | 6 | -7 | 0
COc1cccc(C2C=C(c3ccc(OC)cc3OC)Nc3nnnn32)c1 (configuration not stated) | 0 | 13 | -1 | 20 | 8 | 2
CCCC(c1nnnn1C1CCCCC1)N1CCN(c2ncccn2)CC1 (configuration not stated) | 0 | 0 | -1 | 2 | 8 | 1
COc1ccccc1-n1nnnc1SCc1ccccc1 | -1 | -7 | -1 | 12 | 10 | 0
COC(=O)C1=C(N)Oc2cc(C)n(CC3CCCO3)c(=O)c2C1c1ccc(Cl)cc1 (configuration not stated) | 1 | -10 | -1 | -12 | 15 | 0
